High-throughput results: PubChem, Broad Institute
IDH1 mut inh – blocks human IDH1 R132H reductase activity; diaphorase/resazurin fluorescence, 60 min; O75874; AID 624101; 70,000 compounds, 0.18% hits; inhibition, % at 10 µM; in the data active means inhibition above about 34%; inconclusive means no clear call, values can overlap the other calls; inactive means below about 11%;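 further: 0% = DMSO and 100% = no enzyme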
Target sequence (O75874 whole entry R132H): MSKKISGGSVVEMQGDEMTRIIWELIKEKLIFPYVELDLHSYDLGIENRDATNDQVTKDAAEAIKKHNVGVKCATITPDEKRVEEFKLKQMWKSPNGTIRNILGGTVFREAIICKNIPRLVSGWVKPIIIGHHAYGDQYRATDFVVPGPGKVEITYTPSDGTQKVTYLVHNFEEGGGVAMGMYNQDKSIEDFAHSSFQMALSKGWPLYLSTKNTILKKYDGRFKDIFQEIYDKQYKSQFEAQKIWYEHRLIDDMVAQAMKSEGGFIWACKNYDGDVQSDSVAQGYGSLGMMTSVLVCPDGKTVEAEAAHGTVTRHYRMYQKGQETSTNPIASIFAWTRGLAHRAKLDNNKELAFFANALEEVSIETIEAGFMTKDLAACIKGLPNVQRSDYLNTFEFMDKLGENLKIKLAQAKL
T cruzi growth-1 – T. cruzi proliferation inhibition. T. cruzi beta-gal in NIH3T3, GalScreen luminescence, 90 h. inhibition, % at 8.34 µM. 77,000 compounds, 5.9% hits;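 active means mean inhibition above about 93%, with at least 55% of replicates each passing it, limit read from the data, passing the limit was not always enough; inconclusive means only one of those two conditions holds; inactive means neither condition holds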
KDM4C inh – KDM4C (human) demethylase inhibition | Q9H3R0 | GST-KDM4C 2-372, H3K9me3 peptide, LANCE TR-FRET | inhibition, % at 12.5 µM | 96,000 compounds, 0.15% hits | AID 720574;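 active means mean replicate inhibition above about 25%, with at least 55% of replicates also reaching it, limit read from the data, passing the limit was not always enough; inconclusive means only one of those two conditions met; inactive means neither condition met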
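Test system: N-terminal GST-fused human GASC-1 (KDM4C) fragment, residues 2-372; quantity: GASC-1 enzyme at 10 nM final in reaction; dosing: single dose; schedule: 30 min demethylation and 1 h detection at room temperature; signal: LANCE TR-FRET, excitation 340 nm, emissions 618 and 671 nm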
T cruzi growth-2 – Trypanosoma cruzi proliferation inhibition. shares compounds with T cruzi growth-1. T. cruzi beta-gal in NIH3T3, GalScreen luminescence, 90 h. inhibition, % at 8.35 µM. 5,600 compounds, 72% hits;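 active means mean replicate inhibition above about 95% and at least 55% of replicates individually reaching it, limit read from the data; inconclusive means only one of the two criteria is met; inactive means neither criterion is met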
T cruzi growth-3 – Trypanosoma cruzi proliferation inhibition | AID 651740 | shares compounds with T cruzi growth-1 | 5,600 compounds, 21% hits | inhibition, % at 2.09 µM | T. cruzi beta-gal in NIH3T3, GalScreen luminescence, 90 h;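 active means mean inhibition above about 95%, with at least 55% of replicates also reaching it, limit read from the data; inconclusive means meets just one of the two conditions; inactive means meets neither condition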;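 further: plate controls were neutral control median for no effect and positive control median for full effect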
3T3 cytotox – cytotoxicity in mouse NIH/3T3 fibroblasts; shares compounds with T cruzi growth-1; cytotoxicity (signal decrease), % at 8.35 µM; NIH/3T3 viability, CellTiter-Glo ATP luminescence, 90 h; 5,600 compounds, 14% hits;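 active means mean signal decrease across replicates above about 35% based on untreated-well scatter, with enough replicates individually passing, limit read from the data; inconclusive means no rule stated though some were filed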;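 further: 0% = median of neutral control wells and 100% = median of positive control wells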
NIH3T3 tox 2 – kills mouse NIH/3T3 fibroblasts; shares compounds with T cruzi growth-1; NIH/3T3 viability, CellTiter-Glo ATP luminescence, 90 h; inhibition, % at 24.9 µM; 5,600 compounds, 56% hits;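 active means mean loss of cell viability signal at or above a set limit, and enough replicates individually reaching it; inconclusive means meets only the mean limit or only the replicate share; inactive means meets neither condition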;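 further: 0% = median of neutral control wells and 100% = median of positive control wells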
* hit, by the source's call. Many of the other results were omitted from the sample, so hits are more common in it than they were.

What do the screens show for `C[C@H]1CN([C@@H](C)CO)C(=O)c2cccc(NC(=O)c3ccc(-c4nccs4)cc3)c2O[C@H]1CN(C)C(=O)Nc1ccc(C(F)(F)F)cc1`?
T cruzi growth-1: 94.6; KDM4C inh: -3.0

What do the screens show for `CC(NS(=O)(=O)c1ccccc1)C(=O)Nc1ccc(F)c(Cl)c1` (stereo unspecified)?
IDH1 mut inh: 0.2

What do the screens show for `COc1ccc(C)cc1Nc1nc(N)nc(-c2oc3ccccc3c2C)n1`?
IDH1 mut inh: 0.0

What do the screens show for `CCS(=O)(=O)N1CCCCN2[C@H](CO)[C@H](c3ccc(C#Cc4ccccc4OC)cc3)[C@@H]2C1`?
T cruzi growth-1: 112.0*; KDM4C inh: -5.5; T cruzi growth-2: 105.9*; T cruzi growth-3: 73.8; 3T3 cytotox: 42.0*; NIH3T3 tox 2: 51.2*

What do the screens show for `CC(=O)N(C)C[C@H]1Oc2cc(-c3ccc(F)cc3)ccc2S(=O)(=O)N([C@@H](C)CO)C[C@@H]1C`?
IDH1 mut inh: -1.2; T cruzi growth-1: 8.3; KDM4C inh: -1.4

What do the screens show for `CN1c2ccc(-c3ccccc3)cc2[C@@H]2[C@@H](CCN2C(=O)Cc2ccccc2)[C@@H]1CO`?
T cruzi growth-1: 101.8*; KDM4C inh: -1.8; T cruzi growth-2: 103.1*; T cruzi growth-3: 110.8*; 3T3 cytotox: -14.7; NIH3T3 tox 2: 105.6*

What do the screens show for `C[C@@H]1CCCCO[C@@H](CN(C)C(=O)Nc2ccc(C(F)(F)F)cc2)[C@@H](C)CN([C@H](C)CO)C(=O)c2cc(NS(=O)(=O)c3cccs3)ccc2O1`?
IDH1 mut inh: 1.3; KDM4C inh: 0.1

Results for CN1C(=O)c2cc(NC(=O)Cc3cccs3)ccc2OC[C@@H]2O[C@@H](CC(=O)N[C@@H]3CCN(Cc4ccccc4)C3)CC[C@@H]21 ?
T cruzi growth-1: 93.4; KDM4C inh: 2.2

What do the screens show for `COc1ccc(-c2ccc3c(c2)[C@H]2[C@H](CCN2C(=O)Cc2cccnc2)[C@H](CO)N3C)cc1`?
T cruzi growth-1: 20.2

What do the screens show for `COc1ccc(CN(C)C[C@H]2Oc3ccc(NS(=O)(=O)c4ccc(C)cc4)cc3CC(=O)N([C@H](C)CO)C[C@H]2C)cc1`?
IDH1 mut inh: 0.5; T cruzi growth-1: 114.7*; KDM4C inh: -5.7; T cruzi growth-2: 107.9*; T cruzi growth-3: 36.5; 3T3 cytotox: 8.9; NIH3T3 tox 2: inconclusive

Results for C=C[C@H]1C(O[C@@H]2O[C@H](CO)[C@@H](O)[C@H](O)[C@H]2O)OC=C2C(=O)N3CCc4c([nH]c5ccccc45)[C@H]3C[C@H]21 (stereo partly specified) ?
IDH1 mut inh: 0.8

How did COC(=O)c1ccc(C2C(C(=O)c3cc4ccccc4o3)C(=O)C(=O)N2Cc2ccncc2)cc1 (stereo unspecified) do in these assays?
IDH1 mut inh: 0.5

What do the screens show for `CC(=O)N1[C@@H]2c3ccc(C4=CCCCC4)c(=O)n3C[C@H]1[C@H](CO)[C@H]2C(=O)N[C@@H](C)c1ccccc1`?
T cruzi growth-1: active; KDM4C inh: -1.8; T cruzi growth-2: -46.0; T cruzi growth-3: -58.6; 3T3 cytotox: 3.0; NIH3T3 tox 2: 2.4

How did C[C@@H]1CN([C@@H](C)CO)C(=O)c2cc(NS(=O)(=O)c3cn(C)cn3)ccc2O[C@@H](C)CCCCO[C@@H]1CN(C)C(=O)Nc1ccc(F)cc1 do in these assays?
IDH1 mut inh: -3.7; T cruzi growth-1: -2.3; KDM4C inh: 0.6

What do the screens show for `C[C@@H]1CCCCO[C@H](CN(C)C(=O)c2ccncc2)[C@H](C)CN([C@H](C)CO)C(=O)c2cc(NC(=O)c3ccccc3)ccc2O1`?
T cruzi growth-1: 97.1*; KDM4C inh: 1.1; T cruzi growth-2: 23.5; T cruzi growth-3: -16.6; 3T3 cytotox: 12.0; NIH3T3 tox 2: 10.7

How did COc1ccc(CNC(=O)C[C@@H]2C[C@@H]3c4cc(NC(=O)C5CCC5)ccc4O[C@@H]3[C@@H](CO)O2)cc1 do in these assays?
IDH1 mut inh: -0.6; T cruzi growth-1: -35.9; KDM4C inh: 3.2

Results for C[C@H](CO)N1C[C@H](C)[C@H](CN(C)S(=O)(=O)c2cn(C)cn2)Oc2ccc(NS(=O)(=O)c3cccs3)cc2CC1=O ?
IDH1 mut inh: -1.6; T cruzi growth-1: 24.1; KDM4C inh: -1.0
